The RNAGym collection of RNA variant scans (doi:10.1126/science.aae0568)
This sample holds only a part of the variants without activity.

B1: tRNA (parent)
chain: GUUCCGUUGGCGUAAUGGUAACGCGUCUCCCUCCUAAGGAGAAGACUGCGGGUUCGAGUCCCGUACGGAACG

Variants of: B1
Test: yeast fitness relative to wild type (ratio to wild type); higher = fitter; tRNA-Arg(CCU), competitive growth, 37 C, YPD
Outline: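 The tRNA-Arg(CCU) gene variants were made by chemical synthesis with a 3% per-site mutation rate at 69 sites and inserted at the native genomic locus of Saccharomyces cerevisiae. After pooling, the strains were competed in YPD at 37°C for 24 hours in six parallel replicates. Gene amplicons from the start population and each end population were read by 100-nucleotide paired-end sequencing, and Darwinian fitness relative to wild type was taken from genotype frequency changes. Genotypes needed ≥ 100 starting reads, and estimates < 0.5 were set to 0.5.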
A20U A21U C31G C55A C66U showed a yeast fitness of at most 0.5.
A20U A21U C33G U35G G50U G68A gave a yeast fitness of 0.637.
Work on A20U A36C C60A yielded a yeast fitness of at most 0.5.
Variant A20U A36G A70U has a yeast fitness of 0.626.
With A20U A36G C55G the yeast fitness was 0.579.
Work on A20U A36G G67C A69C yielded a yeast fitness of at most 0.5.
For A20U A36U G44C, the yeast fitness was at most 0.5.
A20U A37C A43U showed a yeast fitness of 0.59.
Variant A20U A37C U53A has a yeast fitness of 0.682.
In the case of A20U A37G C66A A69U, the yeast fitness is reported as at most 0.5.
A20U A37U gave a yeast fitness of 0.811.
Variant A20U A37U C55U has a yeast fitness of at most 0.5.
For A20U A37U U59C, the yeast fitness was 0.675.
With A20U A40G A42G G50A the yeast fitness was at most 0.5.
A20U A40G A57G showed a yeast fitness of 0.67.
A20U A40U A69U gave a yeast fitness of 0.73.
With A20U A40U U59A the yeast fitness was at most 0.5.
A20U A42C showed a yeast fitness of 0.648.
A20U A42C G48A gave a yeast fitness of 0.543.
A20U A42G A65G showed a yeast fitness of 0.689.
In the case of A20U A42U C61U C66U, the yeast fitness is reported as at most 0.5.
Variant A20U A42U G67A G68C has a yeast fitness of at most 0.5.
A20U A42U U59A showed a yeast fitness of 0.59.
For A20U A43C U54C, the yeast fitness was at most 0.5.
For A20U A43G A70U, the yeast fitness was 0.661.
Variant A20U A43G G58A has a yeast fitness of 0.91.
A20U A43U C49A G58C showed a yeast fitness of 0.535.
A20U A43U C49A G68A gave a yeast fitness of at most 0.5.
Variant A20U A43U C55A U64A has a yeast fitness of at most 0.5.
For A20U A45C A65C, the yeast fitness was 0.63.
For A20U A45C G52C, the yeast fitness was 0.568.
Variant A20U A45G G50A G52A has a yeast fitness of 0.602.
With A20U A45U the yeast fitness was 0.777.
In the case of A20U A57U, the yeast fitness is reported as 0.762.
With A20U A65C the yeast fitness was 0.823.
In the case of A20U A70C, the yeast fitness is reported as 0.977.
In the case of A20U C22G A40G, the yeast fitness is reported as 0.745.
For A20U C22G A40G A70U, the yeast fitness was at most 0.5.
With A20U C22G A40G C66U the yeast fitness was at most 0.5.
Work on A20U C22G C60A yielded a yeast fitness of at most 0.5.
For A20U C22G U47C, the yeast fitness was at most 0.5.
For A20U C22U C24U, the yeast fitness was at most 0.5.
In the case of A20U C22U C33A C66A, the yeast fitness is reported as at most 0.5.
Work on A20U C24A A57C yielded a yeast fitness of at most 0.5.
For A20U C24G C31A G58C, the yeast fitness was 0.504.
A20U C24G C31G G52A C55G C61U showed a yeast fitness of at most 0.5.
A20U C24G C49G gave a yeast fitness of at most 0.5.
Work on A20U C24G G63A A65U yielded a yeast fitness of at most 0.5.
Work on A20U C24U A42C C62G yielded a yeast fitness of 0.735.
For A20U C24U A43G U59A, the yeast fitness was at most 0.5.
A20U C27A gave a yeast fitness of 0.717.
In the case of A20U C27A A40C C46A, the yeast fitness is reported as at most 0.5.
Variant A20U C27G C29A has a yeast fitness of at most 0.5.
In the case of A20U C27G C29A A57G A65G, the yeast fitness is reported as at most 0.5.
Work on A20U C27G C30G A36C A70U yielded a yeast fitness of at most 0.5.
A20U C27G C46G C49U gave a yeast fitness of at most 0.5.
Work on A20U C27G C49A yielded a yeast fitness of at most 0.5.
A20U C27U showed a yeast fitness of 1.05.
Variant A20U C27U C61G has a yeast fitness of 0.647.
A20U C27U U32C G52C gave a yeast fitness of at most 0.5.
For A20U C29G A37G G44A G63A, the yeast fitness was at most 0.5.
Work on A20U C29G C49G G63C yielded a yeast fitness of 0.543.
A20U C29G U47C C49G G63C showed a yeast fitness of at most 0.5.
Work on A20U C29U A57G A65G yielded a yeast fitness of at most 0.5.
Work on A20U C29U C30G C34A U35A G48C yielded a yeast fitness of at most 0.5.
For A20U C30A A40C, the yeast fitness was at most 0.5.
Work on A20U C30A G52A A65U yielded a yeast fitness of at most 0.5.
With A20U C30G the yeast fitness was 0.61.
With A20U C30G A69U the yeast fitness was 0.59.
Variant A20U C30G C33A G50A G52A C60U C61G G67A has a yeast fitness of at most 0.5.
With A20U C31A C33G G56A the yeast fitness was at most 0.5.
With A20U C31A G41A the yeast fitness was at most 0.5.
A20U C31G gave a yeast fitness of 0.865.
Work on A20U C31G A36C A45G A70U yielded a yeast fitness of at most 0.5.
A20U C31G A69C showed a yeast fitness of at most 0.5.
In the case of A20U C31G C55G A57U, the yeast fitness is reported as at most 0.5.
A20U C31G C55G C60G C66U A70U showed a yeast fitness of at most 0.5.
In the case of A20U C31U A57U, the yeast fitness is reported as 0.567.
Work on A20U C31U C62A A69U yielded a yeast fitness of at most 0.5.
Variant A20U C31U C62U has a yeast fitness of 0.826.
With A20U C31U G38C the yeast fitness was 0.553.
With A20U C31U G56A A69C the yeast fitness was at most 0.5.
With A20U C31U G56A C61U the yeast fitness was at most 0.5.
A20U C33A G41C showed a yeast fitness of at most 0.5.
For A20U C33A G44A C62U, the yeast fitness was at most 0.5.
A20U C33U A43G U64C showed a yeast fitness of at most 0.5.
With A20U C34A the yeast fitness was 0.7.
Variant A20U C34A C55G C66A has a yeast fitness of 0.561.
For A20U C34A C62U, the yeast fitness was 0.542.
A20U C34A G38A U59A showed a yeast fitness of at most 0.5.
In the case of A20U C34A G58C C62A A69C, the yeast fitness is reported as at most 0.5.
In the case of A20U C34G, the yeast fitness is reported as 0.68.
A20U C34G A36C C55U gave a yeast fitness of 0.528.
With A20U C34G G38C the yeast fitness was at most 0.5.
Work on A20U C34G G48C yielded a yeast fitness of 0.53.
In the case of A20U C34U, the yeast fitness is reported as 0.652.
In the case of A20U C34U C46U G51A C66U, the yeast fitness is reported as at most 0.5.
For A20U C34U G41A, the yeast fitness was at most 0.5.
With A20U C34U G58C the yeast fitness was at most 0.5.
Work on A20U C46G G51C C61U yielded a yeast fitness of at most 0.5.
Variant A20U C46U has a yeast fitness of 0.995.
With A20U C46U A69G the yeast fitness was 0.893.
A20U C46U C55G gave a yeast fitness of 0.539.
For A20U C49G, the yeast fitness was 0.752.
Work on A20U C55U A57C yielded a yeast fitness of at most 0.5.
In the case of A20U C60G, the yeast fitness is reported as 0.691.
A20U C61A gave a yeast fitness of 0.646.
A20U C61G showed a yeast fitness of 0.712.
A20U C61U C66U gave a yeast fitness of 0.559.
A20U C62G showed a yeast fitness of 0.682.
Work on A20U C62U A69C yielded a yeast fitness of 0.686.
Work on A20U C62U U64G yielded a yeast fitness of 0.603.
A20U C66A showed a yeast fitness of 0.612.
A20U C66U A70U gave a yeast fitness of 0.646.
For A20U G23A A36U, the yeast fitness was 0.515.
For A20U G23A A36U A65U, the yeast fitness was at most 0.5.
Variant A20U G23A C49U has a yeast fitness of 0.609.
Variant A20U G23A C66U has a yeast fitness of 0.55.
A20U G23C U53A C55U showed a yeast fitness of at most 0.5.
A20U G25A A69U gave a yeast fitness of 0.838.
A20U G25A C27G G67A gave a yeast fitness of 0.542.
A20U G25A C49G showed a yeast fitness of 0.619.
Variant A20U G25A G67U has a yeast fitness of 0.673.
With A20U G25C the yeast fitness was 0.885.
A20U G25C A37G C60G C61G showed a yeast fitness of 0.561.
For A20U G25C A37G C60G C61G A70U, the yeast fitness was at most 0.5.
A20U G25C C49G A65C A70U showed a yeast fitness of at most 0.5.
In the case of A20U G25C U35C C60G, the yeast fitness is reported as at most 0.5.
In the case of A20U G38A A57U, the yeast fitness is reported as at most 0.5.
For A20U G38C A45C C60G, the yeast fitness was at most 0.5.
In the case of A20U G38C C46A, the yeast fitness is reported as at most 0.5.
In the case of A20U G38C C49A, the yeast fitness is reported as at most 0.5.
A20U G38C G50C A65C showed a yeast fitness of at most 0.5.
For A20U G38C G68U, the yeast fitness was at most 0.5.
A20U G39C gave a yeast fitness of 0.81.
A20U G39C A40G C49U C55G showed a yeast fitness of at most 0.5.
With A20U G41C the yeast fitness was 0.753.
Work on A20U G41C C46U C66A yielded a yeast fitness of at most 0.5.
Variant A20U G41C G51C C62G has a yeast fitness of 0.735.
In the case of A20U G41C G56C, the yeast fitness is reported as 0.574.
With A20U G44A C60A the yeast fitness was at most 0.5.
In the case of A20U G44C C60A, the yeast fitness is reported as 0.617.
A20U G48A showed a yeast fitness of 0.922.
In the case of A20U G48C U53C G68C, the yeast fitness is reported as at most 0.5.
Variant A20U G50A A57U C60G A65U has a yeast fitness of 0.531.
A20U G50A C60G showed a yeast fitness of at most 0.5.
With A20U G50A G68C the yeast fitness was at most 0.5.
A20U G50A U59C showed a yeast fitness of 0.619.
For A20U G50C, the yeast fitness was 0.638.
Variant A20U G51C A65G has a yeast fitness of at most 0.5.
For A20U G52A, the yeast fitness was 0.759.
With A20U G63C the yeast fitness was 0.649.
In the case of A20U G67A, the yeast fitness is reported as 0.657.
With A20U G67A A70G the yeast fitness was 0.882.
With A20U G67C the yeast fitness was 0.732.
For A20U G68A A69C, the yeast fitness was 0.639.
For A20U G68U, the yeast fitness was 0.792.
Work on A20U U26A C55U yielded a yeast fitness of 0.747.
For A20U U26A C62U, the yeast fitness was 0.542.
A20U U26C showed a yeast fitness of 0.89.
A20U U26C C30A U47A A65U showed a yeast fitness of at most 0.5.
In the case of A20U U28A C31U C55G A57C, the yeast fitness is reported as at most 0.5.
With A20U U28A C33U the yeast fitness was at most 0.5.
For A20U U28C, the yeast fitness was 0.934.
For A20U U28C A40U C62G, the yeast fitness was 0.533.
For A20U U28C A69C, the yeast fitness was 0.699.
A20U U28C C30U A43G gave a yeast fitness of at most 0.5.
